Measurements as given in PMC10949176 (Clinical and Translational Science, 2024).
pEC50, pIC50, pKi: −log10 of the molar value. Several values for one entry are separate records, joined by “and”; a condition that tells them apart may be missing. Equal values may be shown once. Entries after “also recorded” stand apart in the source; their conditions may differ.

Experiments:
[1] = test system: palbociclib metabolic pathways in co‐culture human hepatocyte models; format: in vitro ADME
[2] = ref https://endpts.com/arvinas‐reports‐delay‐for‐pfizer‐partnered‐protein‐degradation‐program/, cited from earlier work
[3] = test system: palbociclib intrinsic clearance in Hμrel co‐culture hepatocytes; assay: Impact of ARV-471 on intrinsic clearance of palbociclib in Hμrel; format: in vitro ADME, human; settings: at ~3 μM ARV‐471
[4] = biological target: T1, SULT2A1 (Homo sapiens, UniProt Q06520); assay: ARV-471 inhibition of recombinant SULT2A1; format: biochemical; settings: rSULT2A1 IC50 (DHEAS formation)
T1 sequence (Q06520 1-285): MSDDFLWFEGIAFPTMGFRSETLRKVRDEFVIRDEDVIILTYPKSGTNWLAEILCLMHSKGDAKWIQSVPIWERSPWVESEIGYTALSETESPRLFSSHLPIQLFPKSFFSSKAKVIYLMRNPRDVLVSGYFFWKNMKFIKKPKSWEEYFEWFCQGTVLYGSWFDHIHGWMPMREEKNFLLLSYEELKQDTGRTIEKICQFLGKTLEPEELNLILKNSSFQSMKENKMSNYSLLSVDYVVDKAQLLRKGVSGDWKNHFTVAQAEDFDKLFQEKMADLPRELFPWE
Summary of the method: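 Recombinant human SULT2A1 incubated with varying test compound concentrations. Read-out was formation of DHEAS, with IC50 derived from the concentration response. Mean of three.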

[5] = test system: CYP3A; assay: CYP3A activity in Hμrel with ARV-471; format: cell-based, human
[6] = biological target: T1, SULT2A1; assay: ARV-471 inhibition of SULT2A1 in Hμrel; format: cell-based; settings: Hμrel IC50 (DHEAS formation, SULT2A1), Hμrel model
Summary of the method: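 Hμrel co-culture of mixed-gender, five-donor pooled hepatocytes, acclimated 24 h at 37°C, 5% CO₂, exposed to varying test compound concentrations. […] DHEAS formation was measured and IC50 derived. Mean of three.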

[7] = test system: palbociclib sulfation; assay: Formation of palbociclib sulfate in Hμrel with ARV-471; format: cell-based, human
[8] = test system: CYP2B6 mRNA (marker of CAR); assay: mRNA induction in sandwich cultured hepatocytes; format: cell-based, human; settings: RIS qualified donor HH1103, sandwich cultured hepatocytes, 48 h
[9] = Preliminary reaction phenotyping of palbociclib in hepatocytes; format: in vitro ADME; settings: novel approach (manuscript under preparation)
[10] = test system: CYP3A4 mRNA (marker of PXR); assay: mRNA induction in sandwich cultured hepatocytes; format: cell-based, human; settings: RIS qualified donor HH1103, sandwich cultured hepatocytes, 48 h
[11] = test system: recombinant SULT1C2; assay: Recombinant SULT inhibition by ABT, SULT1C2; format: biochemical; settings: 1 mM ABT, raloxifene probe substrate, data not shown
[12] = biological target: UGT1A9 (Homo sapiens, UniProt O60656); assay: UGT inhibition in suspension human hepatocytes; format: cell-based; settings: read-out: Ki,u HHEPs; UGT1A9, Propofol 10 μM, unbound
Chain of UGT1A9 (O60656 26-530): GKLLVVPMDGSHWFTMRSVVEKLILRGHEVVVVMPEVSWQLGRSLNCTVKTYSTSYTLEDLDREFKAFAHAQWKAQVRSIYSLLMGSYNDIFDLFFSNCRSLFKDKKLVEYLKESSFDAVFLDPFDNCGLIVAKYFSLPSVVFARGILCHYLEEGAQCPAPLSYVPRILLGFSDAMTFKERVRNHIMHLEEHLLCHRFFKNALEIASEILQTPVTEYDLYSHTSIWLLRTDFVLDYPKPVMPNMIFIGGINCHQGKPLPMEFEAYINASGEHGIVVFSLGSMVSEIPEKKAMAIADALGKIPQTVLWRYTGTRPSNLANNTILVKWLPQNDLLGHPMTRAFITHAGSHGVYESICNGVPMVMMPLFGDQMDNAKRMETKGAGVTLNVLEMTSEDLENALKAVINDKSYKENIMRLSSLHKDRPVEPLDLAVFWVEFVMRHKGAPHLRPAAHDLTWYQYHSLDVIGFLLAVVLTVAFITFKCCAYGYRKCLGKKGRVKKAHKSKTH

[13] = biological target: UGT2B15 (Homo sapiens, UniProt P54855); assay: UGT inhibition in suspension human hepatocytes; format: cell-based; settings: read-out: Ki,u HHEPs; UGT2B15, Oxazepam 10 μM, unbound
Chain of UGT2B15 (P54855 24-530): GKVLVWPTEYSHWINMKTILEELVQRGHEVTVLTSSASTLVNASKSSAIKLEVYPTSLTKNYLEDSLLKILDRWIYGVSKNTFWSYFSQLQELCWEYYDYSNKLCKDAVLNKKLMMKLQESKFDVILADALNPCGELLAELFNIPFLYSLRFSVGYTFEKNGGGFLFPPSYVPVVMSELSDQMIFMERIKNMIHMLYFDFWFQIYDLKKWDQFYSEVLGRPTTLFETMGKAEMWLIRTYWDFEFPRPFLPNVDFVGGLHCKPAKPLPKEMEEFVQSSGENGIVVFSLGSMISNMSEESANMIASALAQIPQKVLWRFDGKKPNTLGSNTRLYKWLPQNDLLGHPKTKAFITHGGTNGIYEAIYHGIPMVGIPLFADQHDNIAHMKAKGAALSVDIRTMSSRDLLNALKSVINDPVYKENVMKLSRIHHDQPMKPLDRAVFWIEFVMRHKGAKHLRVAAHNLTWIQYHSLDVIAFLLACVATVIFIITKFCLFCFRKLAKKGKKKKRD

[14] = test system: recombinant SULT1A1; assay: Recombinant SULT inhibition by ABT, SULT1A1; format: biochemical; settings: 1 mM ABT, raloxifene probe substrate, data not shown
[15] = test system: recombinant SULT2B1; assay: Recombinant SULT inhibition by ABT, SULT2B1; format: biochemical; settings: 1 mM ABT, raloxifene probe substrate, data not shown
[16] = test system: recombinant SULT1E1; assay: Recombinant SULT inhibition by ABT, SULT1E1; format: biochemical; settings: 1 mM ABT, raloxifene probe substrate, data not shown
[17] = biological target: UGT2B7 (Homo sapiens, UniProt P16662); assay: UGT inhibition in suspension human hepatocytes; format: cell-based; settings: read-out: Ki,u HHEPs; UGT2B7, Zidovudine 100 μM, unbound
Chain of UGT2B7 (P16662 24-529): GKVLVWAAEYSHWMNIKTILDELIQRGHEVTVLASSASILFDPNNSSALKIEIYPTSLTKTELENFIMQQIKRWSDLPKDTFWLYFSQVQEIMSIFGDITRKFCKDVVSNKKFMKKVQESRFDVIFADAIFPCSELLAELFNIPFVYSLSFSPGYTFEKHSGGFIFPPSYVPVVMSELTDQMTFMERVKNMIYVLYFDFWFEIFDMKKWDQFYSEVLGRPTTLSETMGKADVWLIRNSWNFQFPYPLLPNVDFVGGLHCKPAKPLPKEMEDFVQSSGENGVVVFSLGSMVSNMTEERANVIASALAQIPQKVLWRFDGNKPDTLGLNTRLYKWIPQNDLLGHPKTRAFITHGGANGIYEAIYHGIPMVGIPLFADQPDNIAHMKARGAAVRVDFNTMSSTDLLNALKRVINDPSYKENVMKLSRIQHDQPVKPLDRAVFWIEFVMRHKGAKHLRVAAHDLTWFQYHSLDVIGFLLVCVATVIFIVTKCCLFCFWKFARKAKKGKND

[18] = biological target: UGT1A4 (Homo sapiens, UniProt P22310); assay: UGT inhibition in suspension human hepatocytes; format: cell-based; settings: read-out: Ki,u HHEPs; UGT1A4, TFP 1 μM, unbound
Chain of UGT1A4 (P22310 29-534): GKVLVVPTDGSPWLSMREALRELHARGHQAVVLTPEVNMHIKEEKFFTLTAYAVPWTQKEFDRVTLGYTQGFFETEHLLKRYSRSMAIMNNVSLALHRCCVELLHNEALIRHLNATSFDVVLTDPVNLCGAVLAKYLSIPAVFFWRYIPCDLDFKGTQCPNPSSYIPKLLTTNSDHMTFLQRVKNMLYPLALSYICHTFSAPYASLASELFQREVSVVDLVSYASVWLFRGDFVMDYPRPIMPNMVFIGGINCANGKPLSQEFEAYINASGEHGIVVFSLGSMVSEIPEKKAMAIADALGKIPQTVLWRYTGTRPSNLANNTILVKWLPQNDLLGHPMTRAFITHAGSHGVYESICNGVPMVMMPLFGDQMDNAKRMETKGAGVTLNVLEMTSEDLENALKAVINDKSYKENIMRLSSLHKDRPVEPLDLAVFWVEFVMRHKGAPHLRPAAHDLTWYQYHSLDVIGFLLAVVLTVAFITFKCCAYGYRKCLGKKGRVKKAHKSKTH

[19] = biological target: T1, SULT2A1; assay: Recombinant SULT inhibition by ABT, SULT2A1; format: biochemical; settings: 1 mM ABT, raloxifene probe substrate, data not shown
[20] = test system: recombinant SULT1C4; assay: Recombinant SULT inhibition by ABT, SULT1C4; format: biochemical; settings: 1 mM ABT, raloxifene probe substrate, data not shown
[21] = biological target: UGT1A6 (Homo sapiens, UniProt P19224); assay: UGT inhibition in suspension human hepatocytes; format: cell-based; settings: UGT1A6, Serotonin 1715 μM, unbound
Chain of UGT1A6 (P19224 27-532): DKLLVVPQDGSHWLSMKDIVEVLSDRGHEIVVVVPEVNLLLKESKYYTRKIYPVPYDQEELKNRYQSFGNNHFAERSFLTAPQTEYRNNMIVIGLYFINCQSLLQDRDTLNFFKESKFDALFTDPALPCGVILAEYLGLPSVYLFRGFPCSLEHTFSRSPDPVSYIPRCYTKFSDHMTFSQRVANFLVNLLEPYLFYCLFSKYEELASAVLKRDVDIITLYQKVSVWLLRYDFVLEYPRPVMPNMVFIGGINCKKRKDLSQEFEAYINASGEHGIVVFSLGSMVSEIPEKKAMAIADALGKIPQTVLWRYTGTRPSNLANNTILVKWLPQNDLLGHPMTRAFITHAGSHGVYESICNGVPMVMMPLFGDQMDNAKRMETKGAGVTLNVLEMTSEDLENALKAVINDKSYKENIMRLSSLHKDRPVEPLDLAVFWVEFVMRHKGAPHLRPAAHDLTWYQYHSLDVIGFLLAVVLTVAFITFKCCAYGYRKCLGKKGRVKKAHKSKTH

[22] = test system: recombinant SULT1A3; assay: Recombinant SULT inhibition by ABT, SULT1A3; format: biochemical; settings: 1 mM ABT, raloxifene probe substrate, data not shown
[23] = biological target: UGT1A1 (Homo sapiens, UniProt P22309); assay: UGT inhibition in suspension human hepatocytes; format: cell-based; settings: UGT1A1, β‐Estradiol 3 μM, unbound
Chain of UGT1A1 (P22309 26-533): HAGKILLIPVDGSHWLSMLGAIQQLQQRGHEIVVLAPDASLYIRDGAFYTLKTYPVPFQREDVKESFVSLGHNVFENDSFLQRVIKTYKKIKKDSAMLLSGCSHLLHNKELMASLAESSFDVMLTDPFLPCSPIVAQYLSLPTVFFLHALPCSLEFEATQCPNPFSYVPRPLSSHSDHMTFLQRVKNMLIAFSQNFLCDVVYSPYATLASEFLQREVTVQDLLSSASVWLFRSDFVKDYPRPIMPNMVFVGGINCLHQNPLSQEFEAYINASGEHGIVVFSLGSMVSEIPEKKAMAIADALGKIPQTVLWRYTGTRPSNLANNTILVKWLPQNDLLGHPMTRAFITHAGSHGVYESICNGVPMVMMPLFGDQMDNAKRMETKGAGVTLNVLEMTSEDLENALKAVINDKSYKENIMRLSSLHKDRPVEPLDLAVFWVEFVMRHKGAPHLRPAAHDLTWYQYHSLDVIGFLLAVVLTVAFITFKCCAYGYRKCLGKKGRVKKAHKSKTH

[24] = test system: recombinant SULT1B1; assay: Recombinant SULT inhibition by ABT, SULT1B1; format: biochemical; settings: 1 mM ABT, raloxifene probe substrate, data not shown
[25] = biological target: UGT1A3 (Homo sapiens, UniProt P35503); assay: UGT inhibition in suspension human hepatocytes; format: cell-based; settings: read-out: Ki,u HHEPs; UGT1A3, CDCA 2 μM, unbound
Chain of UGT1A3 (P35503 29-534): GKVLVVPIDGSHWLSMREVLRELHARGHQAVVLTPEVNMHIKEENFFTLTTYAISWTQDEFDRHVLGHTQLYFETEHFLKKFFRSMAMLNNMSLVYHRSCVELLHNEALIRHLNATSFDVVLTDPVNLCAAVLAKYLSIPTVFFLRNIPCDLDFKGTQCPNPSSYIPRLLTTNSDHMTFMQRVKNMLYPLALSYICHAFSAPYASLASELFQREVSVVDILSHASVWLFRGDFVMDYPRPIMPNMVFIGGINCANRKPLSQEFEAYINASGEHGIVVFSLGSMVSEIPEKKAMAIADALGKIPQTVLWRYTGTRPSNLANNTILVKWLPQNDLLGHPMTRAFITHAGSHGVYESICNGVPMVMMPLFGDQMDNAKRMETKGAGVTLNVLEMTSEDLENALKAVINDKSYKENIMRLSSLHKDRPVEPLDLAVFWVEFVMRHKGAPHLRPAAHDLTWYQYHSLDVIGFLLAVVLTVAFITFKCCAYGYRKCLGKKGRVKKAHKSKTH

[26] = Hμrel, 1'hydroxylation of midazolam

Compound: O=C1CC[C@H](N2Cc3cc(N4CCN(CC5CCN(c6ccc([C@@H]7c8ccc(O)cc8CC[C@@H]7c7ccccc7)cc6)CC5)CC4)ccc3C2=O)C(=O)N1 [ARV-471]
- glucuronide metabolism of palbociclib ([1]; Hμrel and TruVivo, 5 μM palbociclib, 20 μM ARV‐471): completely inhibited
- inhibition of metabolic clearance accounted for by glucuronide metabolism ([1]; based on MS ionization and summed metabolite area ratios, 20 μM ARV‐471): up to 50%
- increase in palbociclib exposure (area under the curve) ([2]; co‐administration of palbociclib with ARV‐471, phase Ib): ~ 50% and 50%
- adverse event with increased palbociclib exposure ([2]; palbociclib with ARV‐471, phase Ib): grade 3/4 neutropenia
- increase in palbociclib exposure recapitulated from Clint inhibition [3]: 50%
- pIC50 [4]: < 4.46
- direct inhibition of CYP3A activity [5, 26]: no direct inhibition; also recorded: no direct or time‐dependent inhibition
- time‐dependent inhibition of CYP3A [5, 26]: no direct or time‐dependent inhibition
- Emax, increase in midazolam activity (CYP3A induction) ([5]; Hμrel, concentration and time‐dependent increase): 3.8 fold
- pEC50 ([5]; human, Hμrel co-culture hepatocytes, probe midazolam (1'-hydroxylation)): 6.60
- pIC50 [6]: < 4.46
- effect on palbociclib sulfation over the time course [7]: apparent activation

Compound: C=C[C@H]1C[N@@]2CC[C@H]1C[C@@H]2[C@@H](O)c1ccnc2ccc(OC)cc12 [quinidine]
- CYP2B6 induction (result in words) [8]: did not induce

Compound: CC(=O)c1c(C)c2cnc(Nc3ccc(N4CCNCC4)cn3)nc2n(C2CCCC2)c1=O [palbociclib]
- Clint at 5 μM compared with 0.045 μM ([1]; co-culture hepatocytes, suggesting saturation of metabolic clearance): reduced
- share of palbociclib clearance by glucuronidation [9]: 25%–30%

Compound: CC(=O)N1CCN(c2ccc(OCC3COC(Cn4ccnc4)(c4ccc(Cl)cc4Cl)O3)cc2)CC1 (stereo not shown) [ketoconazole]
- CYP3A4 induction Emax [10]: 2 fold

Compound: Nn1nnc2ccccc21 [ABT, Aminobenzotriazole]
- inhibition of SULT1C2 [11]: No significant inhibition
- pKi [12]: 2.34
- pKi [13]: < 1.70
- inhibition of SULT1A1 [14]: No significant inhibition
- inhibition of SULT2B1 [15]: No significant inhibition
- inhibition of SULT1E1 [16]: No significant inhibition
- pKi [17]: 2.26
- pKi [18]: 2.60
- inhibition of SULT2A1 [19]: No significant inhibition
- inhibition of SULT1C4 [20]: No significant inhibition
- Ki,u HHEPs [21]: No inhibition
- inhibition of SULT1A3 [22]: No significant inhibition
- Ki,u HHEPs [23]: No inhibition
- inhibition of SULT1B1 [24]: No significant inhibition
- pKi [25]: 2.22
